ChEMBL document CHEMBL3627671, “Novel derivatives of nitro-substituted salicylic acids: Synthesis, antimicrobial activity and cytotoxicity” (Bioorg Med Chem, 2015)

Experiments:
Format in all cases: functional
[1] = tested on: Mycobacterium tuberculosis; test: Antimycobacterial activity against Mycobacterium tuberculosis H37Rv 331/88 after 14 days; settings: H37Rv 331/88, 336 h
[2] = tested on: Mycobacterium tuberculosis; test: Antimycobacterial activity against Mycobacterium tuberculosis H37Rv 331/88 after 21 days; settings: H37Rv 331/88, 504 h
Mycobacterium avium [3] = test: Antimycobacterial activity against Mycobacterium avium 330/80 after 14 days; settings: 330/80, 336 h
Mycobacterium avium [4] = test: Antimycobacterial activity against Mycobacterium avium 330/80 after 21 days; settings: 330/80, 504 h
Mycobacterium kansasii [5] = test: Antimycobacterial activity against Mycobacterium kansasii 235/80 after 7 days; settings: 235/80, 168 h
How it was run: (§1)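 Šula's semisynthetic medium micromethod at 37 °C, read after 7, 14 and 21 days. The 1.0 McFarland suspension was diluted 10^-4. MIC determined. 6509/96 is a clinical isolate.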

Mycobacterium kansasii [6] = test: Antimycobacterial activity against Mycobacterium kansasii 235/80 after 14 days; settings: 235/80, 336 h; how it was run: as §1
Mycobacterium kansasii [7] = test: Antimycobacterial activity against Mycobacterium kansasii 235/80 after 21 days; settings: 235/80, 504 h; how it was run: as §1
Mycobacterium kansasii [8] = test: Antimycobacterial activity against Mycobacterium kansasii 6509/96 after 7 days; settings: 6509/96, 168 h; how it was run: as §1
Mycobacterium kansasii [9] = test: Antimycobacterial activity against Mycobacterium kansasii 6509/96 after 14 days; settings: 6509/96, 336 h; how it was run: as §1
Mycobacterium kansasii [10] = test: Antimycobacterial activity against Mycobacterium kansasii 6509/96 after 21 days; settings: 6509/96, 504 h; how it was run: as §1
Staphylococcus aureus [11] = test: Antibacterial activity against Staphylococcus aureus CCM 4516/08 after 24 hrs by microdilution broth method; settings: CCM 4516/08, 24 h
Staphylococcus aureus [12] = test: Antibacterial activity against Staphylococcus aureus CCM 4516/08 after 48 hrs by microdilution broth method; settings: CCM 4516/08, 48 h
Staphylococcus aureus [13] = test: Antibacterial activity against methicillin-resistant Staphylococcus aureus H 5996/08 after 24 hrs by microdilution broth method; settings: H 5996/08, 24 h
Staphylococcus aureus [14] = test: Antibacterial activity against methicillin-resistant Staphylococcus aureus H 5996/08 after 48 hrs by microdilution broth method; settings: H 5996/08, 48 h
[15] = tested on: Staphylococcus epidermidis; test: Antibacterial activity against Staphylococcus epidermidis H 6966/08 after 24 hrs by microdilution broth method; settings: H 6966/08, 24 h
How it was run: (§2)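 Mueller-Hinton broth microdilution (modified M07-A07), pH 7.4 (±0.2). Compounds dissolved in DMSO, tested at final 500 to 0.49 µmol/L. Inoculum in sterile water matched to 0.5 McFarland. Incubated in the dark, humid atmosphere, 35 °C, read at 24 and 48 h visually and at 540 nm. MIC taken as ≥95% growth reduction (IC95) versus control.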

[16] = tested on: Staphylococcus epidermidis; test: Antibacterial activity against Staphylococcus epidermidis H 6966/08 after 48 hrs by microdilution broth method; settings: H 6966/08, 48 h; how it was run: as §2
Enterococcus sp. [17] = test: Antibacterial activity against Enterococcus sp. J 14365/08 after 24 hrs by microdilution broth method; settings: J 14365/08, 24 h; how it was run: as §2
Enterococcus sp. [18] = test: Antibacterial activity against Enterococcus sp. J 14365/08 after 48 hrs by microdilution broth method; settings: J 14365/08, 48 h; how it was run: as §2
Escherichia coli [19] = test: Antibacterial activity against Escherichia coli CCM4517 after 24 hrs by microdilution broth method; settings: CCM4517, 24 h; how it was run: as §2
Escherichia coli [20] = test: Antibacterial activity against Escherichia coli CCM4517 after 48 hrs by microdilution broth method; settings: CCM4517, 48 h; how it was run: as §2
Klebsiella pneumoniae [21] = test: Antibacterial activity against Klebsiella pneumoniae D 11750/08 after 24 hrs by microdilution broth method; settings: D 11750/08, 24 h; how it was run: as §2
Klebsiella pneumoniae [22] = test: Antibacterial activity against Klebsiella pneumoniae D 11750/08 after 48 hrs by microdilution broth method; settings: D 11750/08, 48 h; how it was run: as §2
Klebsiella pneumoniae [23] = test: Antibacterial activity against ESBL-positive Klebsiella pneumoniae J 14368/08 after 24 hrs by microdilution broth method; settings: J 14368/08, 24 h; how it was run: as §2
Klebsiella pneumoniae [24] = test: Antibacterial activity against ESBL-positive Klebsiella pneumoniae J 14368/08 after 48 hrs by microdilution broth method; settings: J 14368/08, 48 h; how it was run: as §2
Pseudomonas aeruginosa [25] = test: Antibacterial activity against Pseudomonas aeruginosa CCM 1961 after 24 hrs by microdilution broth method; settings: CCM 1961, 24 h; how it was run: as §2
Pseudomonas aeruginosa [26] = test: Antibacterial activity against Pseudomonas aeruginosa CCM 1961 after 48 hrs by microdilution broth method; settings: CCM 1961, 48 h; how it was run: as §2
Candida albicans [27] = test: Antifungal activity against Candida albicans ATCC 44859 after 24 hrs by microdilution broth method; settings: ATCC 44859, 24 h
How it was run: (§3)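 CLSI M27-A3 broth microdilution in RPMI 1640 with glutamine, buffered to pH 7.0 with MOPS; DMSO diluent. Yeast inoculum 5 × 10^3 ± 0.2 CFU/mL. Moulds grown on Sabouraud agar 3–10 days before spore harvest, final inoculum 0.5-5 × 10^4 CFU/mL, checked in a Bürker chamber. Incubated dark, humid, 35 °C, read at 24 and 48 h visually and at 540 nm. MIC taken as ≥80% (yeasts) or ≥50% (filamentous) growth reduction versus control.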

Candida albicans [28] = test: Antifungal activity against Candida albicans ATCC 44859 after 48 hrs by microdilution broth method; settings: ATCC 44859, 48 h; how it was run: as §3
Candida tropicalis [29] = test: Antifungal activity against Candida tropicalis 156 after 24 hrs by microdilution broth method; settings: Candida tropicalis, 156, 24 h; how it was run: as §3
Candida tropicalis [30] = test: Antifungal activity against Candida tropicalis 156 after 48 hrs by microdilution broth method; settings: Candida tropicalis, 156, 48 h; how it was run: as §3
Pichia kudriavzevii [31] = test: Antifungal activity against Candida krusei E28 after 24 hrs by microdilution broth method; settings: E28, 24 h; how it was run: as §3
Pichia kudriavzevii [32] = test: Antifungal activity against Candida krusei E28 after 48 hrs by microdilution broth method; settings: E28, 48 h; how it was run: as §3
Nakaseomyces glabratus [33] = test: Antifungal activity against Candida glabrata 20/I after 24 hrs by microdilution broth method; how it was run: as §3
Nakaseomyces glabratus [34] = test: Antifungal activity against Candida glabrata 20/I after 48 hrs by microdilution broth method; how it was run: as §3
Trichosporon asahii [35] = test: Antifungal activity against Trichosporon asahii 1188 after 24 hrs by microdilution broth method; settings: Trichosporon asahii, 1188, 24 h; how it was run: as §3
Trichosporon asahii [36] = test: Antifungal activity against Trichosporon asahii 1188 after 48 hrs by microdilution broth method; settings: Trichosporon asahii, 1188, 48 h; how it was run: as §3
Aspergillus fumigatus [37] = test: Antifungal activity against Aspergillus fumigatus 231 after 24 hrs by microdilution broth method; settings: Aspergillus fumigatus, 231, 24 h; how it was run: as §3
Aspergillus fumigatus [38] = test: Antifungal activity against Aspergillus fumigatus 231 after 48 hrs by microdilution broth method; settings: Aspergillus fumigatus, 231, 48 h; how it was run: as §3
Lichtheimia corymbifera [39] = test: Antifungal activity against Absidia corymbifera 272 after 24 hrs by microdilution broth method; settings: Lichtheimia corymbifera, 272, 24 h; how it was run: as §3
Lichtheimia corymbifera [40] = test: Antifungal activity against Absidia corymbifera 272 after 48 hrs by microdilution broth method; settings: Lichtheimia corymbifera, 272, 48 h; how it was run: as §3
[41] = tested on: Trichophyton mentagrophytes; test: Antifungal activity against Trichophyton mentagrophytes 445 after 24 hrs by microdilution broth method; settings: Trichophyton mentagrophytes, 445, 24 h
[42] = tested on: Trichophyton mentagrophytes; test: Antifungal activity against Trichophyton mentagrophytes 445 after 48 hrs by microdilution broth method; settings: Trichophyton mentagrophytes, 445, 48 h

Measured: MIC

O=C(Nc1cccc(Br)c1)c1ccc([N+](=O)[O-])cc1O
250 µM: Pichia kudriavzevii [32] | Lichtheimia corymbifera [39] | [42]
62.5 µM: Mycobacterium avium [4] | Pichia kudriavzevii [31] | [41]
31.2 µM: Trichosporon asahii [35]
125 µM: Trichosporon asahii [36]
8 µM: Mycobacterium kansasii [5]
500 µM: Enterococcus sp. [17] | Enterococcus sp. [18] | Escherichia coli [19] | Klebsiella pneumoniae [21] | Klebsiella pneumoniae [22] | Klebsiella pneumoniae [23] | Klebsiella pneumoniae [24] | Lichtheimia corymbifera [40]
3.9 µM: Staphylococcus aureus [11] | Staphylococcus aureus [12] | Staphylococcus aureus [13] | Staphylococcus aureus [14] | [15] | [16]
16 µM: [1] | [2] | Mycobacterium kansasii [6] | Mycobacterium kansasii [7] | Mycobacterium kansasii [8] | Mycobacterium kansasii [9] | Mycobacterium kansasii [10]
32 µM: Mycobacterium avium [3]
> 500 µM: all other assays above

O=C(Nc1cccc(I)c1)c1ccc([N+](=O)[O-])cc1O
15.6 µM: [15] | [16]
32 µM: Mycobacterium avium [3]
62.5 µM: Mycobacterium avium [4]
3.9 µM: Staphylococcus aureus [11] | Staphylococcus aureus [12] | Staphylococcus aureus [13] | Staphylococcus aureus [14]
8 µM: Mycobacterium kansasii [5]
16 µM: [1] | [2] | Mycobacterium kansasii [6] | Mycobacterium kansasii [7] | Mycobacterium kansasii [8] | Mycobacterium kansasii [9] | Mycobacterium kansasii [10]
> 500 µM: all other assays above
